A short description of series [1]: Cytotoxicity against human K562 assessed as cell growth inhibition incubated for 72 hrs under dark condition by MTT assay. Type of series: toxicity, cell-based. Conditions: for IC50 at 72 h: K562 cells; for growth inhibition (GI): k562, 72 h. In a few lines:
(§1)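 MTT read-out after 72 h continuous exposure in the dark. Test concentrations were 10, 25 and 50 μM for K562 leukaemia and HCT116 colon carcinoma cells, and up to 100 μM for normal human skin fibroblasts. IC50 was taken from dose–response curves, as the mean ± SD of three independent experiments.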

A short description of series [2]: Cytotoxicity against human HCT116 assessed as cell growth inhibition incubated for 72 hrs under dark condition by MTT assay. Type of series: toxicity, cell-based, HCT-116. Conditions: for IC50 at 72 h: HCT116 cells; for growth inhibition (GI): hct-116, 72 h. In a few lines: as §1
Series [3] can be described thus: Cytotoxicity against human fibroblasts assessed as cell growth inhibition incubated for 72 hrs under dark condition by MTT assay. Type of series: toxicity, cell-based, Fibroblast. In a few lines:
as §1
Background: Formazan colour is commonly taken as a measure of viable cells.

Series [4] is described as follows: (§2) Photocytotoxicity against human HCT116 cells assessed as cell growth inhibition incubated for 72 hrs after exposure to 7 mW/cm2 of light-irradiation for 40 mins by MTT assay. Type of series: functional, cell-based. Conditions: HCT-116, light or radiation study. In a few lines: (§3)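 HCT116 cells with compound were irradiated with visible light (λ = 420 nm, 7 mW cm–2) for 40 min, then incubated to 72 h. Growth inhibition was read by MTT. IC50 was taken from dose–response curves, as the mean ± SD of three independent experiments.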

A further series relates to HCT-116. Described as §2. Type of series: functional, cell-based. In a few lines:
as §3

The nature of series [5]: Stability of the compound in phosphate buffer at 50 uM and pH 7.4 under dark condition. Type of series: physicochemical. Conditions: pH 7.4, 50 µM. In a few lines:
(§4)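 NO was monitored directly in real time with an amperometric NO electrode (nanomolar sensitivity). Samples were 50 μM solutions in 10 mM phosphate buffer, pH 7.4, with 0.5% DMSO, kept in the dark and then illuminated with visible light (λ = 420 nm, 1.5 mW cm–2).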

Series [6] can be described thus: Induction of NO release in phosphate buffer at 50 uM and pH 7.4 upon 1.5 mW/cm2 visible-light irradiation. Type of series: physicochemical. The conditions noted are these: pH 7.4, 50 µM. In outline: as §4
Series [7] in a line: Photoreactivity of the compound in phosphate buffer assessed as photobleaching of visible band at 50 uM and pH 7.4 upon 7 mW/cm2 of light-irradiation measured up to 70 mins. Type of series: physicochemical. Conditions: pH 7.4, 70 min. In a few lines: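 50 μM solutions in 10 mM phosphate buffer, pH 7.4, with 0.5% DMSO were irradiated at λ = 420 nm, 7 mW cm–2, from 0 to 70 min. Absorption spectral changes were recorded, and kinetic profiles were followed at λmax and fitted linearly.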

The nature of series [8]: Ratio of cytotoxicity against human HCT116 cells assessed as cell growth inhibition at 50 uM incubated for 72 hrs under dark condition by MTT assay to photocytotoxicity against human HCT116 cells assessed as cell growth inhibition at 50 uM incubated for 72 hrs after exposure to 7 mW/cm2 of light-irradiation for 40 mins by MTT assay.

The source made the active and inactive calls. No cut-off for these calls is given here. Some results are limits rather than exact numbers.

A word on the IC50: it is the concentration that gives 50% inhibition. As for `C[C@H](CCC(=O)O)[C@H]1CC[C@H]2[C@@H]3[C@H](O)C[C@@H]4C[C@H](n5cc(CCCNc6ccc([N+](=O)[O-])c(C(F)(F)F)c6)nn5)CC[C@]4(C)[C@H]3CC[C@]12C`, the IC50 at 72 h in series [1] came to 24 µM; in series [2], 21 µM; in series [3], 32 µM.

Turning to `Nc1ncnc2c1nc(SCCCCCNc1ccc([N+](=O)[O-])c(C(F)(F)F)c1)n2[C@H]1C[C@H](O)[C@@H](CO)O1`, the IC50 at 72 h was 68.1 µM in series [1], 66.2 µM in series [2] and above 100 µM in [3]. Besides, the “growth inhibition (GI)” value in series [1] and in [2] was “Dose-dependent effect” throughout. Besides, the IC50 in series [4] came to 31 µM. In addition, the result with HCT-116 was Active. Besides, the Stability entry in series [5] is “Stable”. For the same molecule, the result in series [6] and in series [7] was Active. Further, the Ratio in [8] stood at 2.

`C[C@H](CCC(=O)O)[C@H]1CC[C@H]2[C@@H]3[C@@H](O)C[C@@H]4C[C@H](n5cc(CCCNc6ccc([N+](=O)[O-])c(C(F)(F)F)c6)nn5)CC[C@]4(C)[C@H]3CC[C@]12C`: the IC50 at 72 h is 31.6 µM in [1], 14 µM in [2] and above 100 µM in series [3]. The “growth inhibition (GI)” value in [1] and in series [2] was “Dose-dependent effect” in each case. For the same molecule, the Stability result in series [5] was “Stable”. Besides, the result in series [6] was Active.

The record behind these values is ChEMBL document CHEMBL3853359, “NO Photoreleaser-Deoxyadenosine and -Bile Acid Derivative Bioconjugates as Novel Potential Photochemotherapeutics” (ACS Med Chem Lett, 2016).
